In ChEMBL document CHEMBL4257446, “Synthesis and biological evaluation of chalcone-linked pyrazolo[1,5-a]pyrimidines as potential anticancer agents” (Medchemcomm, 2017):
The source made the active and inactive calls. The rule behind the calls is not given here.

Columns and labels:
HEK293 [1] = test: Antiproliferative activity against HEK293 cells after 24 hrs by MTT assay; format: cell-based; settings: Homo sapiens, HEK293, 24 h
A549 [2] = test: Antiproliferative activity against human A549 cells after 24 hrs by MTT assay; format: functional, cell-based; settings: A549, 24 h
Outline: (§1)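 Cells exposed to a range of compound concentrations; viability read by MTT assay. IC50 (concentration giving 50% growth inhibition) calculated and reported as mean ± S.D. of three independent experiments, each run in triplicate.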

DU-145 = test: Antiproliferative activity against human DU145 cells after 24 hrs by MTT assay; format: functional, cell-based; settings: DU-145, 24 h; outline: as §1
MDA-MB-231 = test: Antiproliferative activity against human MDA-MB-231 cells after 24 hrs by MTT assay; format: functional, cell-based; settings: MDA-MB-231, 24 h; outline: as §1
HEK293 [3] = test: Induction of apoptosis in HEK293 cells assessed as effect on p21 levels after 24 hrs by Western blot analysis; format: cell-based; settings: human, hek293, 24 h
A549 [4] = test: Induction of apoptosis in human A549 cells assessed as decrease in pro-caspase-9 levels at 2 uM after 24 hrs by Western blot analysis; format: functional, cell-based
A549 [5] = test: Decrease in STAT3 protein expression in human A549 cells in STAT3 levels at 2 uM after 24 hrs by Western blot analysis; format: functional, cell-based
Outline: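 A549 cells exposed at 2 μM final concentration and collected 24 h later. Total protein lysate extracted and immunoblotted with antibodies against the EGFR/STAT3 pathway proteins. Erlotinib-treated cells were the positive control and untreated cells the negative control.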

HEK293 [6] = test: Induction of apoptosis in HEK293 cells assessed as effect on p53 levels after 24 hrs by Western blot analysis; format: cell-based; settings: human, hek293, 24 h
HEK293 [7] = test: Cell cycle arrest in HEK293 cells after 24 hrs by propidium iodide staining-based flow cytometric analysis; settings: human, hek293, 24 h
A549 [8] = test: Induction of apoptosis in human A549 cells assessed as increase in p21 levels at 2 uM after 24 hrs by Western blot analysis; format: functional, cell-based
Outline: (§2)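 A549 cells given 2 μM final concentration for 24 h. Total lysate probed by western blot for apoptosis-related proteins (Bax, p53, p21, caspase-3, Bcl2). Erlotinib served as positive control and untreated cells as negative control.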

HEK293 [9] = test: Induction of apoptosis in HEK293 cells assessed as effect on Bcl2 levels after 24 hrs by Western blot analysis; format: cell-based; settings: human, hek293, 24 h
A549 [10] = test: Induction of apoptosis in human A549 cells assessed as increase in Bax levels at 2 uM after 24 hrs by Western blot analysis; format: functional, cell-based; outline: as §2
A549 [11] = test: Induction of apoptosis in human A549 cells assessed as increase in p53 levels at 2 uM after 24 hrs by Western blot analysis; format: functional, cell-based; outline: as §2
A549 [12] = test: Induction of apoptosis in human A549 cells assessed as decrease in Bcl2 levels at 2 uM after 24 hrs by Western blot analysis; format: functional, cell-based; outline: as §2
A549 [13] = test: Cell cycle arrest in human A549 cells assessed as accumulation of cells at G2/M phase at 2 uM after 24 hrs by propidium iodide staining-based flow cytometric analysis (reference value: 20.4%); format: functional
HEK293 [14] = test: Induction of apoptosis in HEK293 cells assessed as effect on Bax levels after 24 hrs by Western blot analysis; format: cell-based; settings: human, hek293, 24 h

SMILES	IC50 (A549 [2]) [µM]	IC50 (DU-145) [µM]	IC50 (MDA-MB-231) [µM]	IC50 (HEK293 [1]) [µM]	also measured
COc1ccc(-c2cc(/C=C/C(=O)c3ccc(Cl)cc3)nc3cc(-c4ccccc4)nn23)cc1OC	15.4	21.3	17.1	44.1	–
COc1ccc(-c2cc(/C=C/C(=O)c3ccc(C)cc3)nc3cc(-c4ccccc4)nn23)cc1OC	17.2	26.8	19.8	62.6	–
COc1ccc(-c2cc(C(=O)/C=C/c3ccc(C)cc3)nc3cc(-c4ccccc4)nn23)cc1OC	22.2	19.5	22.6	57.4	–
COc1ccc(C(=O)/C=C/c2cc(-c3cc(OC)c(OC)c(OC)c3)n3nc(-c4ccccc4)cc3n2)cc1OC	17.8	29.9	18.3	81.7	–
COc1ccc(-c2cc(C(=O)/C=C/c3ccccc3)nc3cc(-c4ccccc4)nn23)cc1OC	18.6	15.6	23.3	64.1	–
COc1ccc(-c2cc(C(=O)/C=C/c3cc(OC)c(OC)c(OC)c3)nc3cc(-c4ccccc4)nn23)cc1OC	15.4	14.7	16.7	46.8	–
COc1ccc(/C=C/C(=O)c2cc(-c3cc(OC)c(OC)c(OC)c3)n3nc(-c4ccccc4)cc3n2)cc1OC	20.5	15.3	14.2	41	–
COc1ccc(/C=C/C(=O)c2cc(-c3ccc(OC)c(OC)c3)n3nc(-c4ccccc4)cc3n2)cc1	19.3	14.9	22	50.7	–
COc1ccc(-c2cc(C(=O)/C=C/c3ccc(Cl)cc3)nc3cc(-c4ccccc4)nn23)cc1OC	22	22.4	23.7	39.1	–
COc1ccc(/C=C/C(=O)c2cc(-c3cc(OC)c(OC)c(OC)c3)n3nc(-c4ccccc4)cc3n2)cc1	21.2	16.9	16.5	46.6	–
COc1cc(-c2cc(/C=C/C(=O)c3ccc(Cl)cc3)nc3cc(-c4ccccc4)nn23)cc(OC)c1OC	15.5	29.3	32.5	≥ 100	–
COc1cc(-c2cc(C(=O)/C=C/c3ccc(C)cc3)nc3cc(-c4ccccc4)nn23)cc(OC)c1OC	20	21.9	18.6	56.1	–
COc1cc(-c2cc(/C=C/C(=O)c3ccc(C)cc3)nc3cc(-c4ccccc4)nn23)cc(OC)c1OC	19.4	27.1	23.9	50.4	–
COc1cc(-c2cc(/C=C/C(=O)c3ccccc3)nc3cc(-c4ccccc4)nn23)cc(OC)c1OC	18.2	34.3	15.8	≥ 100	–
COc1cc(-c2cc(C(=O)/C=C/c3ccc(Cl)cc3)nc3cc(-c4ccccc4)nn23)cc(OC)c1OC	23.8	19.5	21.6	53.9	–
COc1cc(/C=C/C(=O)c2cc(-c3cc(OC)c(OC)c(OC)c3)n3nc(-c4ccccc4)cc3n2)cc(OC)c1OC	25.9	17.9	18.4	41	–
COc1cc(C(=O)/C=C/c2cc(-c3cc(OC)c(OC)c(OC)c3)n3nc(-c4ccccc4)cc3n2)cc(OC)c1OC	20.5	34.9	24.3	≥ 100	–
COc1cc(-c2cc(C(=O)/C=C/c3ccccc3)nc3cc(-c4ccccc4)nn23)cc(OC)c1OC	18	16.3	19.2	44.8	–

The next compounds have a lower IC50 (A549 [2]) than those just listed; values first:

IC50 (A549 [2]) [µM]	IC50 (DU-145) [µM]	IC50 (MDA-MB-231) [µM]	SMILES	IC50 (HEK293 [1]) [µM]	also measured
11.9	14.6	13.9	COc1ccc(C(=O)/C=C/c2cc(-c3ccc(OC)c(OC)c3)n3nc(-c4ccccc4)cc3n2)cc1	40	–
9.3	12.1	11.5	COc1ccc(-c2cc(/C=C/C(=O)c3ccc(C)c(C)c3)nc3cc(-c4ccccc4)nn23)cc1OC	46.2	–
8.6	13.7	9.9	COc1ccc(-c2cc(/C=C/C(=O)c3ccccc3)nc3cc(-c4ccccc4)nn23)cc1	53.2	–
3.9	7.2	2.6	COc1ccc(C(=O)/C=C/c2cc(-c3ccc(OC)c(OC)c3)n3nc(-c4ccccc4)cc3n2)cc1OC	32.5	Activity (HEK293 [3]): Non-Toxic; Activity (A549 [4]): Active; Activity (A549 [5]): Active; Activity (HEK293 [6]): Non-Toxic; Activity (HEK293 [7]): Non-Toxic; Activity (A549 [8]): Active; Activity (HEK293 [9]): Non-Toxic; Activity (A549 [10]): Active; Activity (A549 [11]): Active; Activity (A549 [12]): Active; Activity (A549 [13]): 29.5%; Activity (HEK293 [14]): Non-Toxic
7.4	16.4	8.7	COc1ccc(-c2cc(/C=C/C(=O)c3ccc(OC)c(OC)c3)nc3cc(-c4ccccc4)nn23)cc1	48.5	–
10.4	18.4	14.7	C#Cc1cccc(Nc2ncnc3cc(OCCOC)c(OCCOC)cc23)c1 [ERLOTINIB]	30.3	Activity (A549 [5]): inactive; Activity (HEK293 [7]): Non-Toxic; Activity (A549 [13]): 24.5%
2.9	8.5	6.3	COc1ccc(C(=O)/C=C/c2cc(-c3ccc(OC)cc3)n3nc(-c4ccccc4)cc3n2)cc1	36.1	Activity (HEK293 [3]): Non-Toxic; Activity (A549 [4]): Active; Activity (A549 [5]): Active; Activity (HEK293 [6]): Non-Toxic; Activity (HEK293 [7]): Non-Toxic; Activity (A549 [8]): Active; Activity (HEK293 [9]): Non-Toxic; Activity (A549 [10]): Active; Activity (A549 [11]): Active; Activity (A549 [12]): Active; Activity (A549 [13]): 29.6%; Activity (HEK293 [14]): Non-Toxic
14.6	25.2	13.2	COc1ccc(C(=O)/C=C/c2cc(-c3cc(OC)c(OC)c(OC)c3)n3nc(-c4ccccc4)cc3n2)cc1	79.8	–
10.6	15.4	13.5	COc1cc(-c2cc(/C=C/C(=O)c3ccc(C)c(C)c3)nc3cc(-c4ccccc4)nn23)cc(OC)c1OC	72.5	–
7.2	8.3	4.7	COc1ccc(-c2cc(/C=C/C(=O)c3cc(OC)c(OC)c(OC)c3)nc3cc(-c4ccccc4)nn23)cc1OC	35	Activity (HEK293 [3]): Non-Toxic; Activity (A549 [4]): Active; Activity (A549 [5]): Active; Activity (HEK293 [6]): Non-Toxic; Activity (HEK293 [7]): Non-Toxic; Activity (A549 [8]): Active; Activity (HEK293 [9]): Non-Toxic; Activity (A549 [10]): Active; Activity (A549 [11]): Active; Activity (A549 [12]): Active; Activity (A549 [13]): 33.11%; Activity (HEK293 [14]): Non-Toxic
10.7	10	11.8	COc1ccc(-c2cc(/C=C/C(=O)c3ccccc3)nc3cc(-c4ccccc4)nn23)cc1OC	51.2	–
